Test results from ChEMBL document CHEMBL4765328 (Eur J Med Chem, 2020).
pIC50: −log10 of the molar value. Activity calls are given as the source filed them. The calls are words filed in the database; no cut-off is given here.

Experiments:
[1] = system: HeLa; experiment: Antiproliferative activity against human HeLa cells assessed as inhibition of cell growth; type: functional, cell-based
Procedure, shortened: (§1)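 Growth inhibition of cancer cell lines read from dose-response curves; IC50 as mean ± SEM of at least three independent experiments.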

[2] = system: HT-29; experiment: Antiproliferative activity against human HT-29 cells assessed as inhibition of cell growth; type: functional, cell-based; procedure, shortened: as §1
[3] = system: Daoy; experiment: Antiproliferative activity against human Daoy cells assessed as inhibition of cell growth; type: functional, cell-based
Procedure, shortened: (§2)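 Compounds from 10 mM DMSO stocks; final DMSO ≤0.25%. Growth inhibition of cancer cell lines read from dose-response curves; IC50 as mean ± SEM of at least three independent experiments.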

[4] = system: HL-60; experiment: Antiproliferative activity against human HL-60 cells assessed as inhibition of cell growth; type: functional, cell-based; procedure, shortened: as §1
[5] = system: SEM cells; experiment: Antiproliferative activity against human SEM cells assessed as inhibition of cell growth; type: functional, cell-based; procedure, shortened: as §2
[6] = system: Jurkat; experiment: Antiproliferative activity against human Jurkat cells assessed as inhibition of cell growth; type: functional, cell-based; procedure, shortened: as §2
[7] = Inhibition of bovine brain tubulin polymerisation preincubated with compound followed by GTP addition and measured after 20 mins by turbidimetry based spectrophotometric method; type: tissue-based, Bos taurus
Procedure, shortened: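 Bovine brain tubulin (10 µM) in glutamate buffer, preincubated with varying compound concentrations at 30 °C, then cooled to 0 °C. GTP added to 0.4 mM final, then warmed to 30 °C in a recording spectrophotometer. Assembly followed by turbidity at 350 nm.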

[8] = organism: Bos taurus; experiment: Inhibition of [3H]colchicine binding to bovine brain tubulin at 5 uM relative to control
Procedure, shortened: (§3)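 [3H]colchicine binding to purified tubulin, with tubulin at 0.5 µM and colchicine at 5 µM. Compounds tested at 5 and 0.5 µM. CA-4 was run in contemporaneous experiments for comparison.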

[9] = Antitumor activity mouse E0771 cells implanted in C57BL/6 mouse assessed as reduction tumor growth at 30 mg/kg, ip administered every other day relative to control; type: functional, EO771; design: scale not given: the % may be the effect or the level left
Procedure, shortened: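 Female C57BL/6 mice, seven weeks old, injected orthotopically into the mammary fat pad with 4 × 10^5 E0771 cells. Palpable tumours randomised into groups, dosed intraperitoneally every other day in DMSO vehicle, 100 µL final volume; vehicle-only controls. Caliper volume V=(D×d²)/2, tumour weight taken at end; n=5 mice/group; body weight monitored; two-way ANOVA with Bonferroni.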

[10] = organism: Bos taurus; experiment: Inhibition of [3H]colchicine binding to bovine brain tubulin at 0.5 uM relative to control; type: tissue-based; procedure, shortened: as §3
[11] = Cytotoxicity against human PBL assessed as inhibition of cell growth; type: cell-based; settings: peripheral blood lymphocytes (PBL)
Procedure, shortened: (§4)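 Peripheral blood lymphocytes from healthy donors, tested either unstimulated or stimulated with PHA; DMSO ≤0.25% final. Values are mean ± SEM of three separate experiments.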

[12] = Cytotoxicity against PHA-stimulated human PBL assessed as inhibition of cell growth; type: cell-based; settings: PHA-stimulated peripheral blood lymphocytes (PBL); procedure, shortened: as §4
[13] = Cytotoxicity against normal human astrocytes assessed as inhibition of cell growth; type: cell-based, Astrocyte
[14] = system: HeLa; experiment: Induction of microtubule network depolymerization in human HeLa cells assessed as appearance of disorganised microtubules at 10 nM after 24 hrs by immunofluorescence staining based confocal microscopic analysis; type: cell-based
Procedure, shortened: (§5)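 HeLa cells treated 24 h at 10, 50 or 100 nM. They were then fixed in cold 4% formaldehyde for 15 min and stained with anti-β-tubulin for 2 h at room temperature. Alexa 488 secondary and DAPI counterstain followed; imaged by confocal microscopy at 20X.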

[15] = system: HeLa; experiment: Induction of microtubule network depolymerization in human HeLa cells assessed as appearance of disorganised microtubules at 50 nM after 24 hrs by immunofluorescence staining based confocal microscopic analysis; type: cell-based; procedure, shortened: as §5
[16] = system: HeLa; experiment: Induction of microtubule network depolymerization in human HeLa cells assessed as appearance of disorganised microtubules at 100 nM after 24 hrs by immunofluorescence staining based confocal microscopic analysis; type: cell-based; procedure, shortened: as §5
[17] = system: HeLa; experiment: Induction of apoptosis in human HeLa cells assessed as viable cells at 10 nM measured after 24 hrs by Annexin V-FITC/propidium iodide staining based flow cytometry (reference value: 97.28 %); type: functional; settings: read-out: Activity
[18] = system: HeLa; experiment: Induction of apoptosis in human HeLa cells assessed as early apoptotic cells at 10 nM measured after 24 hrs by Annexin V-FITC/propidium iodide staining based flow cytometry (reference value: 0.96 %); type: functional
[19] = system: HeLa; experiment: Induction of apoptosis in human HeLa cells assessed as late apoptotic cells at 10 nM measured after 24 hrs by Annexin V-FITC/propidium iodide staining based flow cytometry (reference value: 1.22 %); type: functional
[20] = system: HeLa; experiment: Induction of apoptosis in human HeLa cells assessed as necrotic cells at 10 nM measured after 24 hrs by Annexin V-FITC/propidium iodide staining based flow cytometry (reference value: […]); type: functional
[21] = system: HeLa; experiment: Induction of apoptosis in human HeLa cells assessed as viable cells at 10 nM measured after 48 hrs by Annexin V-FITC/propidium iodide staining based flow cytometry (reference value: 97.28 %); type: functional; settings: read-out: Activity
[22] = system: HeLa; experiment: Induction of apoptosis in human HeLa cells assessed as early apoptotic cells at 10 nM measured after 48 hrs by Annexin V-FITC/propidium iodide staining based flow cytometry (reference value: 0.96 %); type: functional
[23] = system: HeLa; experiment: Induction of apoptosis in human HeLa cells assessed as late apoptotic cells at 10 nM measured after 48 hrs by Annexin V-FITC/propidium iodide staining based flow cytometry (reference value: 1.22 %); type: functional
[24] = system: HeLa; experiment: Induction of apoptosis in human HeLa cells assessed as necrotic cells at 10 nM measured after 48 hrs by Annexin V-FITC/propidium iodide staining based flow cytometry (reference value: […]); type: functional
[25] = system: HeLa; experiment: Induction of mitochondrial membrane potential loss in human HeLa cells assessed as cells with depolarized mitochondrial membrane at 10 nM after 24 hrs by JC-1 dye-based flow cytometric analysis (reference value: 7.8 %); type: functional
[26] = system: HeLa; experiment: Induction of mitochondrial membrane potential loss in human HeLa cells assessed as cells with depolarized mitochondrial membrane at 10 nM after 48 hrs by JC-1 dye-based flow cytometric analysis (reference value: 7.8 %); type: functional
[27] = system: HeLa; experiment: Induction of mitochondrial membrane potential loss in human HeLa cells assessed as cells with polarized mitochondrial membrane at 10 nM after 24 hrs by JC-1 dye-based flow cytometric analysis (reference value: 92.0 %); type: functional
[28] = system: HeLa; experiment: Induction of mitochondrial membrane potential loss in human HeLa cells assessed as cells with polarized mitochondrial membrane at 10 nM after 48 hrs by JC-1 dye-based flow cytometric analysis (reference value: 92.0 %); type: functional

Row | Compound | pIC50 [1] | pIC50 [2] | pIC50 [4] | pIC50 [6] | pIC50 [7] | inhibition [8] | inhibition [10] | pIC50 [3] | pIC50 [5] | also measured
1 | COc1cc(C(=O)c2c(N)oc3ccccc23)cc(OC)c1OC | 6.38 | 6.23 | 6.47 | 6.41 | – | – | – | 6.43 | 6.60 | –
2 | COc1ccc(/C=C\c2cc(OC)c(OC)c(OC)c2)cc1OP(=O)([O-])[O-].[Na+].[Na+] [FOSBRETABULIN DISODIUM] | – | – | – | – | – | – | – | – | – | Activity [9]: 26.5%
3 | COc1cc(C(=O)c2c(N)oc3cccc(OC)c23)cc(OC)c1OC | 5.28 | 5.19 | 5.31 | 5.56 | – | – | – | 5.40 | 5.34 | –
4 | COc1cc(C(=O)c2c(N)oc3c(OC)cccc23)cc(OC)c1OC | 6.30 | 6.32 | 6.63 | 6.48 | – | – | – | 6.46 | 6.55 | –
5 | COc1ccc2c(C(=O)c3cc(OC)c(OC)c(OC)c3)c(N)oc2c1 | 8.54 | 8.25 | 8.52 | 8.57 | 6.32 | 99% | 79% | 9.52 | 8.39 | –
6 | CCCOc1ccc2c(C(=O)c3cc(OC)c(OC)c(OC)c3)c(N)oc2c1 | 7.64 | 7.75 | 7.38 | 7.57 | 6.29 | 91% | 42% | 8.36 | 7.53 | –
7 | COc1ccc(/C=C\c2cc(OC)c(OC)c(OC)c2)cc1O [COMBRETASTATIN A4] | – | – | – | 9.10 | – | 97% | 82% | 7.91 | – | –
8 | COc1ccc2c(N)c(C(=O)c3cc(OC)c(OC)c(OC)c3)oc2c1 | 8.21 | 6.10 | 8.46 | 8.51 | – | – | – | 8.30 | 8.44 | –
9 | COc1cc(C(=O)c2c(N)oc3c(O)c(OC)ccc23)cc(OC)c1OC | 7.82 | 6.37 | 8.55 | 9.47 | 6.23 | 99% | 87% | 9.49 | 6.59 | –
10 | COc1cc(C(=O)c2c(N)oc3cc(F)ccc23)cc(OC)c1OC | 6.23 | 6.17 | 6.38 | 6.52 | – | – | – | 6.07 | 6.48 | –
11 | COc1cc(C(=O)c2c(N)oc3cc(OCc4ccccc4)ccc23)cc(OC)c1OC | 5.01 | 5.06 | 5.15 | 5.36 | – | – | – | < 5.00 | 5.43 | –
12 | CCOc1cccc2c(C(=O)c3cc(OC)c(OC)c(OC)c3)c(N)oc12 | 5.90 | 6.04 | 6.37 | 6.41 | – | – | – | 5.78 | 6.41 | –

The next lines start with results.

Row | pIC50 [1] | pIC50 [2] | pIC50 [4] | pIC50 [6] | pIC50 [7] | inhibition [8] | inhibition [10] | Compound | pIC50 [3] | pIC50 [5] | also measured
13 | 6.20 | 6.10 | 6.38 | 6.40 | – | – | – | COc1cc(C(=O)c2c(N)oc3ccc(N)cc23)cc(OC)c1OC | 6.31 | 6.59 | –
14 | 7.25 | 7.20 | 7.44 | 7.53 | 6.30 | 73% | – | COc1ccc2oc(N)c(C(=O)c3cc(OC)c(OC)c(OC)c3)c2c1 | 7.44 | 7.41 | –
15 | 6.23 | 5.47 | 6.55 | 6.52 | – | – | – | COc1cc(C(=O)c2c(N)oc3cc(O)ccc23)cc(OC)c1OC | 6.37 | 6.43 | –
16 | 8.96 | 9.22 | 8.46 | 9.48 | 6.41 | 97% | 74% | COc1cc(C(=O)c2c(N)oc3cc(C)ccc23)cc(OC)c1OC | 9.47 | 9.52 | GI50 [11]: > 10 µM; GI50 [12]: > 10 µM; GI50 [13]: > 10 µM; Activity [14]: Active; Activity [15]: Active; Activity [16]: Active; viability at 0.01 µM [17]: 74.4%; Activity [18]: 10.95%; Activity [19]: 2.51%; Activity [20]: 12.11%; viability at 0.01 µM [21]: 26.4%; Activity [22]: 37.13%; Activity [23]: 9.35%; Activity [24]: 27.08%; Activity [25]: 24.8%; Activity [26]: 42.6%; Activity [27]: 74.9%; Activity [28]: 57.3%
17 | 8.35 | 8.27 | 8.25 | 8.55 | 6.24 | 92% | 56% | COc1cc(C(=O)c2c(N)oc3cc(Br)ccc23)cc(OC)c1OC | 8.60 | 8.46 | –
